Shown are actives, neighbours in structure and some others; about 2.2% of the full set was active somewhere.
Runt-CBFb FRET: inhibitors of human RUNX1 Runt domain binding to CBFb; Q01196+Q13951; inhibition, % at 20 µM; Cerulean-Runt/Venus-CBFb FRET ratio 530/480, 1 h; 0.46% of 220,000 active;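 active means inhibition over about 50% at 20 µM in the single-dose screen, limit read from the data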;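 further: 0% = DMSO wells and 100% = excess unlabeled CBFb competitor control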
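Buffer or medium: Tris pH 7.5 buffer with BSA. Assay system: Cerulean-labeled Runt domain protein. Amount: each fluorescent fusion protein 100 nM. Read-out basis: loss of energy transfer signal. Incubation: 1 h compound exposure, room temperature. Probe or stimulus: Venus-CBFb binding partner, 100 nM. Detection: FRET, excitation 422 nm, emission at 530 and 480 nm.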
14-3-3 Bad PPI: disrupts binding of bovine 14-3-3 zeta to phospho-Bad peptide; inhibition, % at 21.7 µM; P63103; 0.71% of 220,000 active; TR-FRET 14-3-3zeta/Dy647-pBad peptide displacement, 1 h;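 active means inhibition above about 70%, limit read from the data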;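 further: 0% = full 14-3-3 plus peptide FRET controls and 100% = background without 14-3-3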
Target sequence (P63103 whole entry, looked up): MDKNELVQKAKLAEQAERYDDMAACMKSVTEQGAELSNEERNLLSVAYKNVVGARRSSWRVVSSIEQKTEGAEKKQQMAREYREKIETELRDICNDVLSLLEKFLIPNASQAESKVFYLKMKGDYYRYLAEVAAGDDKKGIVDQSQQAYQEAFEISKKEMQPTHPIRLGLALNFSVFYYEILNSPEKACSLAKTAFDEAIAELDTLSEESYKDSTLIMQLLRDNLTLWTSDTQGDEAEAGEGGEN
Hck Nef HTS: human Hck-Nef kinase inhibition. Recombinant Hck-YEEI plus Nef, Z-Lyte FRET kinase assay. 0.68% of 220,000 active. inhibition, % at 20 µM. P08631;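 active means Hck-Nef kinase inhibition above about 50%, limit read from the data; inactive means inhibition below that limit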;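 further: 0% = DMSO with Hck plus Nef and 100% = Hck alone without Nef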
RanGTP-Impb inh: disruptors of Ran-importin-beta complex formation – biochemical, FRET, CFP-Ran, YFP-importin-beta, homogeneous, primary screen. cell-free CFP-Ran/YFP-importin-beta FRET ratio. inhibition, % (test concentration not listed). 1.1% of 300,000 active. AID 2216;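 active means more than half of the replicate wells show a fall in the fluorescence ratio signal beyond about 16%, limit read from the data, passing the limit was not always enough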;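 further: 0% = DMSO wells and 100% = Ran loaded with GDP instead of GTP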
Runt-SMMHC FRET: Runt domain-CBFb-SMMHC interaction inhibition; inhibition, % at 20 µM; Q01196+Q13951; AID 1434; 0.74% of 220,000 active; Cerulean-Runt/Venus-CBFb-SMMHC FRET ratio 530/480, 1 h;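 active means mean inhibition across duplicate retests at 20 µM reaching about 50%, limit read from the data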;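 further: 0% = DMSO wells and 100% = wells with excess untagged CBFb-SMMHC; inhibitors lower the FRET ratio by blocking Runt binding to CBFb-SMMHC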
Tb hexokinase: T. brucei hexokinase 1 inhibition | recombinant TbHK1, G6PDH-coupled NADH A340 | inhibition, % at 10 µM | 0.11% of 220,000 active | AID 1430;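 active means inhibition of 50% or more in the single-dose primary screen; inactive means inhibition below 50%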
Hck Nef conf: confirmation of Hck-Nef kinase inhibitors. calls only at 10 µM. 28% of 1,300 active. shares compounds with Hck Nef HTS. Recombinant Hck-YEEI:Nef, Z-Lyte FRET kinase assay;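 active means average inhibition of at least 50%, with Z-scores no higher than 3 in both the phospho-tyrosine peptide and fluorescence counterscreens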
* = called active by the depositor; i = inactive; ? = inconclusive; nt = no result given; + = active, no number; [ ] = remark or other dose.

SMILES	Runt-CBFb FRET	14-3-3 Bad PPI	Hck Nef HTS	RanGTP-Impb inh	Runt-SMMHC FRET	Tb hexokinase	Hck Nef conf
COc1ccc(NC(=O)c2cc([N+](=O)[O-])ccc2O)cc1	-2.3	-2.0	52.5*	-3.6	1.1	-17.7	i
N#CC1=C(N)Oc2cc(O)ccc2C1c1ccccc1 (stereo not given)	49.0	-5.9	-7.9	52.7*	64.6*	2.6	nt
CN(C)c1ccc(CNc2ncnc3sccc23)cc1	nt	nt	nt	-1.3	nt	nt	nt
Cc1nn(S(=O)(=O)c2ccccc2)c(C)c1S(=O)(=O)N1CCC(C)CC1	nt	nt	nt	-0.5	nt	nt	nt
CCc1cc2c(NCc3ccco3)ncnc2s1	-1.2	87.2*	-0.8	4.1	3.1	3.5	nt
CCC1=C(OC(=O)N(CC)CC)N2C(=O)OC(=NCCc3c[nH]c4ccccc34)[C@]2(Cc2ccccc2)[C@H]2C1=CC[C@H]1C(=O)N(C)C(=O)[C@H]12	0.0	-10.7	22.7	-0.6	1.4	-25.0	nt
C=C1CSc2nc3ccccc3c(=O)n21	1.6	-7.5	0.0	0.3	1.4	-12.6	nt
O=C(NC(=O)c1ccc(Cl)cc1)Nc1ccc(-c2cnco2)cc1	-1.6	78.3*	60.2*	-1.2	-1.2	-8.8	i
CCOc1ccc(CNS(=O)(=O)c2c(C)nc3sccn3c2=O)cc1OC	nt	nt	nt	0.9	nt	nt	nt
Cc1nnsc1C(=O)Nc1ccc(S(=O)(=O)N2CCC(C)CC2)cc1	nt	nt	nt	4.1	nt	nt	nt
CCOc1ccc(OCC)c(NC(=O)CSc2nnc(C3CC3)n2CC)c1	nt	nt	nt	-3.4	nt	nt	nt
C=CCn1c(=O)c(C#N)cc2c(=O)n3ccccc3nc21	10.4	nt	155.3*	74.9*	79.3*	-4.5	nt
CC1CCC2(CC1)NC(=O)N(CC(=O)Nc1sc3c(c1C(N)=O)CCC3)C2=O (stereo not given)	1.9	24.0	63.8*	1.7	-5.2	-4.5	+
COc1ccc(NC(=S)N2CCN(CCN3C(=O)c4cccc5cccc(c45)C3=O)CC2)cc1	-1.2	23.3	129.1*	2.6	-2.0	-12.9	i
CC(C)(C)n1nc(-c2ccc(Cl)cc2)c2c(N)ncnc21	-5.8	0.3	104.7*	?	-3.5	-2.7	+
COc1cc2c(cc1OC)CN(S(C)(=O)=O)CC2	-0.9	0.2	1.1	?	0.4	-0.7	nt
O=C1C(Cl)=C(Nc2ccccc2O)C(=O)N1CCc1ccccc1	35.5	-23.3	15.9	0.9	16.8	25.1	nt
Cc1ccccc1NC(=O)CN1C(=O)S/C(=C\c2ccc(-c3cccc(C(=O)O)c3C)o2)C1=O	12.0	-3.4	37.8	-1.5	-3.6	13.7	nt
Oc1[nH]c2ccccc2c1N=Nc1ncnc2c1oc1ccccc12	-1.9	45.6	56.2*	-5.7	-11.1	-47.3	i
CCS/C(N)=N/N=C/c1cc(C)ccc1O	0.0	-12.7	51.3*	3.6	0.7	-48.2	i
O=Cc1cc(N=Nc2ccccc2Cl)ccc1O	-5.3	25.2	56.6*	-4.4	-2.8	-16.4	+
NNc1ncnc2c1cnn2-c1ccccc1	3.2	0.0	2.7	-1.8	-6.8	17.5	nt
O=C(Nc1c(C(=O)O)oc2ccc(Br)cc12)c1ccccc1	0.4	-5.9	4.4	1.8	-3.1	-1.7	nt
CCOc1ccc(CCN2C(=O)c3ccc(C(=O)O)cc3C2=O)cc1OCC	nt	nt	nt	-0.1	nt	nt	nt
COc1cccc(N2CC(C(=O)Nc3nnc(SCC(=O)Nc4cc(C)on4)s3)CC2=O)c1 (stereo not given)	-8.8	69.2	52.0*	-4.1	-5.8	3.2	+
SMILES	Runt-CBFb FRET	14-3-3 Bad PPI	Hck Nef HTS	RanGTP-Impb inh	Runt-SMMHC FRET	Tb hexokinase	Hck Nef conf
CC(C)(C)n1nc(-c2ccc(F)cc2)c2c(N)ncnc21	1.6	3.2	108.6*	?	-68.2	2.6	+
COc1cccc(N=c2oc3ccc(OC)cc3cc2-c2nc3ccccc3[nH]2)c1	-16.9	78.6*[fluorescence artefact?]	99.2*	-2.6	-20.3	-16.1	+
COc1ccc(N=c2oc3cc(O)ccc3cc2C(=O)Nc2ccccn2)cc1OC	54.6*	18.1	84.0*	5.1	92.5*	-21.8	i
CC(=O)OCC1=C(C(=O)O)N2C(=O)C(NC(=O)CCn3nc(C(F)(F)F)c(Br)c3C3CC3)C2SC1 (stereo not given)	1.6	-4.4	59.9*	3.8	1.3	9.7	i
Cn1c(C(=O)NCCN2CCOCC2)cc2c(=O)n3ccccc3nc21	nt	nt	nt	7.6	nt	nt	nt
O=c1[nH]c(=S)[nH]c(O)c1N=Nc1ccc(-c2ccccc2)cc1[N+](=O)[O-]	-20.4	-6.3	68.4*	-17.6	-23.2	4.9	i
COCC(C)OC(=O)/C(C#N)=C\c1coc2ccc(C)cc2c1=O (stereo not given)	-43.2	-1.6	97.9*	nt	-66.2	7.3	+
C/C(=N/NC(=O)c1cc2ccccc2cc1O)C1C(=O)c2ccccc2C1=O	-3.2	8.0	82.3*	-2.8	-15.9	13.8	+
O=C(N/N=C/c1ccc2c(c1)OCO2)c1sc2cc(Cl)ccc2c1Cl	-11.5	50.0	31.7	-0.7	-23.9	-2.7	nt
CC(=O)Nc1ccc(S(=O)(=O)N(C)CC(=O)OCC(=O)N2CCCCCC2)cc1	nt	nt	nt	-0.2	nt	nt	nt
Cc1ccc(-c2nn(-c3ccccc3)cc2/C=C2\SC(=S)N(CC(=O)O)C2=O)cc1	-2.0	10.6	57.8*	-1.7	-13.8	19.6	i
O=C(NC(=S)Nc1ccc(Cc2ccncc2)cc1)c1ccc(F)cc1	-1.8	-15.6	68.2*	1.6	-1.5	4.6	i
Cc1cc(N=Cc2c(O)n(-c3ccc(C)c(C)c3)c(=O)c3ccccc23)no1	7.9	2.8	5.9	nt	17.0	-12.6	nt
CCCC(c1nnnn1Cc1ccco1)N1CCN(C(=O)c2ccco2)CC1 (stereo not given)	0.1	18.4	1.3	-2.9	3.3	4.5	nt
Cc1ccc(-n2nc3c(c2NC(=O)c2ccc4c(c2)OCO4)CS(=O)(=O)C3)c(C)c1	nt	nt	nt	0.4	nt	nt	nt
Cc1ccc2c(COC(=O)CC3Sc4ccccc4NC3=O)cc(=O)oc2c1C (stereo not given)	-5.3	-4.6	2.7	-1.8	1.9	16.7	nt
Cc1c(Cl)cccc1NS(=O)(=O)c1ccc2c(c1)C1C=CCC1C(c1ccc(C(=O)O)cc1)N2 (stereo not given)	-21.2	90.7*	63.0*	nt	-131.0	52.2*	+
CCCCNC(=O)C(=O)N/N=C/c1ccc(OCC(=O)Nc2cccc(OC)c2)c(OC)c1	0.1	51.2	70.6*	-1.8	-2.8	-22.1	+
Cc1cc(=O)oc2c(CN3CCCC3)c(O)ccc12	nt	nt	nt	8.7	nt	nt	nt
Cc1cc2[nH]ncc2cc1NC(N)=S	1.2	-10.4	-5.3	0.9	-5.0	5.1	nt
O=C(NC1CCCC1)C(c1ccccc1)N(Cc1ccccc1)C(=O)c1csnn1 (stereo not given)	nt	nt	nt	2.6	nt	nt	nt
O=C(N/N=C/c1coc2ccccc2c1=O)c1ccccc1Br	0.2	20.2	45.3	-0.8	1.3	-2.0	nt
Cc1ccc(C(=O)C(C)OC(=O)Cc2n[nH]c(=O)c3ccccc23)cc1 (stereo not given)	nt	nt	nt	-3.5	nt	nt	nt

Screening data as filed in PubChem.
